Screens: PubChem, Johns Hopkins Ion Channel Center
Hits are enriched below; roughly 3.5% of the tested compounds scored in any of these assays.
MrgX1 PAM – human MrgX1 positive allosteric modulation, primary screen. MrgX1-HEK293, Fluo-4 calcium flux, FDSS; active compounds read high. Q96LB2. B-score at 10 µM. 310,000 tested, 0.63% active;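 active = plate-corrected calcium response at least 3 library SD above typical, normal starting fluorescence, not activating the receptor alone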;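 note: compound read alongside a low EC10 to EC30 dose of BAM8-22 agonist; peak minus trough fluorescence over baseline measured at the second addition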
Target sequence (Q96LB2 whole entry, looked up): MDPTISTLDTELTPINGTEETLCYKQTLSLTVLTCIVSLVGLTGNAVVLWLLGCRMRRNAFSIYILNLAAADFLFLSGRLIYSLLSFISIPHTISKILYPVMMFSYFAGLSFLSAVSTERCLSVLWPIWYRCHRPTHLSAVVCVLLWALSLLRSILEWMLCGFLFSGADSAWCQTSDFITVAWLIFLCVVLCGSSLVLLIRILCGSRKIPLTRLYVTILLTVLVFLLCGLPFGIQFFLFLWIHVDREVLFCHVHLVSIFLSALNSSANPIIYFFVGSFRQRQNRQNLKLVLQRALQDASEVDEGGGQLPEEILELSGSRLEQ
RGS4 inh – inhibitors of human RGS4; P49798; HEK293 M3R/RGS4 inducible, Fluo-4 calcium flux; active compounds read high; triggered by carbachol at its EC20; B-score at 10 µM; 310,000 tested, 0.45% active; AID 463165;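 active = B-score, a plate-corrected calcium signal, over three deviations above library mean, with baseline fluorescence within five deviations of library mean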;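 note: RGS4 expression induced by doxycycline in cells with stable M3 receptor; B-score is computed from the integrated fluorescence ratio over baseline after carbachol; higher B-score means a larger calcium signal and so more RGS4 inhibition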
Target sequence (P49798 whole entry, looked up): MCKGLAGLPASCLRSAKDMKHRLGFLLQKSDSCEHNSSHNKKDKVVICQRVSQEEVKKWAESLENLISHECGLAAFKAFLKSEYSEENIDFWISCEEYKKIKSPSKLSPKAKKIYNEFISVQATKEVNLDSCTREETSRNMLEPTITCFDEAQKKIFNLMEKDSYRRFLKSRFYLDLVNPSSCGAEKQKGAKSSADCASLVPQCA
MrgX1 antagonist – human MrgX1 receptor antagonism, primary screen. B-score at 10 µM. MRGX1-HEK293 calcium flux, Fluo-4, BAM8-22 antagonism; active compounds read low. 310,000 tested, 1.3% active. Q96LB2;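 active = calcium-response B-score plate-corrected more than 3 library SD below zero, starting fluorescence within 5 deviations, no agonist response on first addition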;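 note: peak minus trough fluorescence over baseline after final BAM8-22 challenge near maximal dose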
RGS4 act – RGS4 potentiation or activation. HEK293 M3R/inducible RGS4, carbachol calcium flux Fluo4; active compounds read low. B-score at 10 µM. 310,000 tested, 0.92% active. AID 463111;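 active = B-score of the integrated calcium signal more than 4 SD below the library mean, with starting fluorescence not abnormally high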;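 note: negative B-score means reduced calcium response which marks RGS4 activation or potentiation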
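Assay system: HEK293 FlpIn-TREx cells, stable M3R, doxycycline-inducible RGS4 / Probe or stimulus: carbachol, ECmax concentration / Times: overnight RGS4 induction, 30 min dye load 37 °C, 20 min compound RT / Signal: kinetic calcium fluorescence imaging with Fluo4-AM dye, 2 µM / Measure: Agonist-evoked peak-minus-minimum fluorescence over baseline, integrated ratio, B score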
MrgX1 ag – human MrgX1 receptor agonism, primary screen. Q96LB2. MrgX1-HEK293 cells, Fluo-4 calcium fluorescence, agonist mode; active compounds read high. B-score at 10 µM. 310,000 tested, 0.44% active;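 active = calcium response B-score plate-corrected fluorescence ratio at least 3 library SD, with starting fluorescence B-score inside 5 SD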
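Material: MrgX1-expressing HEK293 cells; input: 15,000 cells per well; doses: test compound given as first of three sequential additions; schedule: overnight plating before 1 h dye loading; technique: Fluo-4 NW calcium-flux fluorescence, kinetic read; evaluation: baseline-normalised fluorescence change ratio, B-scored; control set: plate-wise positive and negative controls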
MrgX1 ant reconf – human MrgX1 receptor antagonism, re-confirmation screen. shares compounds with MrgX1 antagonist. MrgX1-HEK293, BAM8-22 calcium flux, Fluo-4; active compounds read low. remaining BAM8-22 calcium response % of control (active compounds read low), % at 10 µM. 2,300 tested, 19% active;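 active = remaining agonist calcium response no higher than 100% minus 3 SD of agonist-only control wells, with starting fluorescence near control levels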;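 note: agonist BAM8-22 given at a near maximal EC90 to ECmax level; peak minus minimum fluorescence divided by baseline after agonist addition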
HEK293 Ca flux – activity in parental HEK293 cells lacking MrgX1; shares compounds with MrgX1 antagonist; Fluo-4 calcium fluorescence, FDSS; fluorescence ratio F(max-min)/F0 at 10 µM; 4,000 tested, 2% active; AID 624111;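 active = duplicate-averaged calcium fluorescence ratio at least three times the standard deviation of buffer wells, a nonspecific response in parental cells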
HEK293 Ca counter – MrgX1 allosteric activator counter-screen hit in parental HEK293 cells. fluorescence ratio F(max-min)/F0 at 10 µM. AID 624114. shares compounds with MrgX1 antagonist. 4,000 tested, 0.4% active. parental HEK293 calcium flux, Fluo-4 fluorescence ratio; active compounds read high;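 active = calcium fluorescence ratio, averaged over duplicates, at least 3 SD of the buffer-well ratio, meaning a nonspecific response in receptor-free cells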;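 note: untransfected parental HEK293 lacking MrgX1 used as counterscreen for MrgX1 allosteric activators; fluorescence change taken during the second addition on a kinetic imager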
HEK293 Ca cntr2 – counter-screen for MrgX1 activators: effect in parental HEK293 cells; shares compounds with MrgX1 antagonist; 4,000 tested, 8.7% active; fluorescence ratio F(max-min)/F0 at 10 µM; Fluo-4 calcium fluorescence (FDSS); active compounds read high;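 active = calcium fluorescence ratio at least three times the spread of buffer wells, meaning a non-specific response in parental cells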
Starred values were filed as active, the others as inactive; i = inactive; . = no result given.

SMILES	MrgX1 PAM	RGS4 inh	MrgX1 antagonist	RGS4 act	MrgX1 ag	MrgX1 ant reconf	HEK293 Ca flux	HEK293 Ca counter	HEK293 Ca cntr2
CCCCc1ccc(NC(=O)C(=O)NCCN2CCN(Cc3ccc([N+](=O)[O-])cc3)CC2)cc1	i	i	i	i	i	.	.	.	.
CC1(c2ccc(OC(F)F)cc2)NC(=O)N(CC(=O)Nc2ccc(S(N)(=O)=O)cc2)C1=O (configuration not stated)	i	i	-6.93*	i	i	i	i	i	i
CC(C)c1onc(C(=O)N2CCN(c3ccc(F)cc3)CC2)c1[N+](=O)[O-]	i	i	i	i	i	.	.	.	.
Cc1ccc2cc(CN(Cc3cccs3)Cc3nnnn3CC3CCCO3)c(=O)[nH]c2c1 (configuration not stated)	i	i	-4.77*	i	i	i	i	i	i
Cc1cc(NCc2ccco2)n2ncnc2n1	i	i	-7.12*	i	i	i	i	i	i
CCc1ccc2c(c1)C(NC(C)=O)C(=O)N2CCN1CCOCC1 (configuration not stated)	i	i	-9.72*	i	i	i	i	i	i
CCC(CC)c1nnc(NC(=O)c2ccc(N3CCCC3=O)cc2)s1	i	i	-4.93*	i	i	i	i	i	i
CC(=O)c1ccc(NC(=S)Nc2cccc(S(=O)(=O)Nc3c(C)n(C)n(-c4ccccc4)c3=O)c2)cc1	i	i	i	i	i	.	.	.	.
Cc1c(NS(=O)(=O)c2ccc3c(c2)CCN3C(=O)C2CC2)c(=O)n(-c2ccccc2)n1C	i	i	i	i	i	.	.	.	.
CSc1nnc(NC(=O)c2ccc(S(=O)(=O)N3CCOCC3)cc2)s1	i	i	i	i	i	.	.	.	.
CCOC(=O)CNC(=O)N(CCOC)CC1CCCN(C2Cc3ccccc3C2)C1 (configuration not stated)	i	i	i	i	i	.	.	.	.
CC1=C(C(=O)c2ccccc2)C(c2ccc(O)cc2)NC(=S)N1 (configuration not stated)	i	i	i	i	i	.	.	.	.
Cc1cc(C)c(NC(=O)Cc2ccc(-n3cccc3)cc2)c(C)c1	i	i	-5.46*	i	i	i	i	i	i
CC(Oc1ccc(Cl)cc1)C(=O)Nc1ccc(S(=O)(=O)Nc2nccs2)cc1 (configuration not stated)	i	i	-5.6*	i	i	i	i	i	51.4*
O=C(O)COc1ccccc1Cc1ccccc1	i	i	i	i	i	.	.	.	.
Cc1cccc(N(C)S(=O)(=O)c2cc3c(cc2C)n(C)c(=O)c(=O)n3C)c1	i	i	-4.7*	i	i	i	i	i	i
O=C(NCc1ccc2c(c1)OCO2)c1cccc(Cl)c1	i	i	-5.18*	i	i	i	i	i	i
CC(C)OC(=O)CSc1nc2c(c(C3CC=CCC3)c1C#N)CCC2 (configuration not stated)	i	i	-6.21*	i	i	i	i	i	i
CNC(=O)c1ccsc1NC(=O)CS(=O)(=O)c1ccc(Cl)cc1	i	i	i	i	i	.	.	.	.
O=C(Cn1cc2c(n1)CCCC2)N1CCc2ccccc21	i	i	-7.09*	i	i	i	i	i	i
O=C(NCCCN1CCOCC1)c1cc2ccccc2cc1O	i	i	-4.73*	i	i	i	i	i	i
Cc1nc2cc(C(=O)NCc3ccc4c(c3)OCO4)ccc2n1-c1ccc(Br)cc1	i	i	-4.82*	i	i	i	i	i	i
CCn1c(=O)c(=O)[nH]c2cc(C(=O)NC(C)c3ccc(S(N)(=O)=O)cc3)ccc21 (configuration not stated)	i	i	i	i	i	.	.	.	.
Cc1cc(N=Nc2ccccc2C(=O)O)c(C)c(C)c1O	i	i	-6.95*	i	i	i	i	i	i
O=C1Nc2ccccc2C1=Nc1ccc(Cl)cc1	i	i	i	i	i	.	.	.	.
SMILES	MrgX1 PAM	RGS4 inh	MrgX1 antagonist	RGS4 act	MrgX1 ag	MrgX1 ant reconf	HEK293 Ca flux	HEK293 Ca counter	HEK293 Ca cntr2
Cc1ccc(C)c(NC(=O)CN(C)C(=O)c2cccc(S(=O)(=O)N(C)C)c2)c1	i	i	-4.93*	i	i	84.4%*	i	i	i
CC(=O)c1cccc(-n2nnnc2SCC(=O)Nc2cccc(NC(=O)c3ccco3)c2)c1	i	i	i	i	i	.	.	.	.
COc1ccc2nc(-c3ccc(F)cc3)sc2c1	i	i	-4.57*	i	i	i	i	i	i
Cc1ccc(S(=O)(=O)N(C)c2ccc(C(=O)Nc3ccc(C)cn3)cc2)cc1	i	i	i	i	i	.	.	.	.
Cc1cc(-c2ccccc2)nc(SCC(=O)N2CCCC2)n1	i	i	-5.42*	i	i	i	i	i	i
COc1ccc(CN2CCC(N3CC(C)OC(C)C3)CC2)c(OC)c1 (configuration not stated)	i	i	-4.77*	i	i	i	i	i	i
COc1cc(O)c2c(c1)OC(C)(C)CC2=O	i	i	-10.4*	i	i	i	i	i	i
CCCCn1c(SCC(=O)Nc2cccc(OC)c2)nc2ccc(N3CCOCC3)cc2c1=O	i	i	-5.25*	i	i	i	i	i	i
O=C(CSc1nnc(CNc2cccc(C(F)(F)F)c2)n1Cc1ccco1)NCc1ccco1	i	i	i	i	i	.	.	.	.
Cc1ccc(C)c(NC(=O)CN(C)C(=O)c2cccc(S(=O)(=O)N3CCN(Cc4ccccc4)CC3)c2)c1	i	i	i	i	i	.	.	.	.
CN(C)c1ccc(/C=C(\Cl)c2nc3ccccc3s2)cc1	i	.	i	.	i	.	.	.	.
Cc1nc(Cl)c(C(=O)NC(C)(C)C)c(C)c1Cl	i	i	-9.37*	i	i	i	i	i	i
COc1ccc(CC(=O)Nc2cccc(C(=O)O)c2C)cc1	i	i	i	i	i	.	.	.	.
O=C(Cc1c(Cl)cccc1Cl)NC1=NCCS1	i	i	i	i	i	.	.	.	.
